Assays:
Mus musculus [1] = experiment: (§1) Antinociceptive activity against radiant heat-induced nociception in po dosed CD1 mouse assessed as increase in tail withdrawal latency measured after 15 to 120 mins postdose by tail flick test in presence of 1 mg/kg, ip opioid receptor antagonist naloxone hydrochloride administered 30 mins before compound infusion; assay type: functional
Method in brief: (§2)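 Antagonist given ip 30 min before oral dosing (naloxone 1, mecamylamine 2, yohimbine 2, CGP 35348 50 mg/kg). Tail flick with radiant heat at the tail tip, cut-off 15 s; latencies at 15–120 min converted to %MPE. Peak-time quantal response (≥50% MPE); ED50 from at least four groups of six male CD-1 mice.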

Mus musculus [2] = experiment: Antinociceptive activity against radiant heat-induced nociception in CD1 mouse assessed as tail withdrawal latency at 1 mg/kg, po measured after 15 to 120 mins postdose by tail flick test in presence of 0.1 to 1 mg/kg, ip alpha-1-adrenergic receptor antagonist prazosin administered 15 mins before compound infusion; assay type: functional
Method in brief: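 Male CD-1 mice given prazosin ip (0.1 or 1 mg/kg) 15 min before oral dosing at 1 mg/kg. Tail flick: radiant heat 3–4 cm from the tail tip, cut-off 15 s. Hot plate: 48.5 °C, cut-off 60 s. Baseline is the mean of three readings 15 min apart. Latency followed over time and expressed as %MPE.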

Mus musculus [3] = experiment: Antinociceptive activity against radiant heat-induced nociception in icv dosed CD1 mouse assessed as increase in tail withdrawal latency measured after 15 to 120 mins postdose by tail flick test; assay type: functional
Method in brief: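 Male CD-1 mice anesthetized with ketamine-xylazine (80 + 10 mg/kg ip). Dosed into the right lateral ventricle (+2 mm ML, −0.3 mm AP to bregma, 2 mm depth). Tail flick with radiant heat, cut-off 15 s. Latency read at 15–120 min as %MPE.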

[4] = molecular target: T1, Alpha-2A adrenergic receptor (Homo sapiens, UniProt P08913); experiment: Displacement of [3H][…] from human recombinant adrenergic alpha2A receptor expressed in insect Sf9 cells after 60 mins
T1 sequence (P08913 whole entry): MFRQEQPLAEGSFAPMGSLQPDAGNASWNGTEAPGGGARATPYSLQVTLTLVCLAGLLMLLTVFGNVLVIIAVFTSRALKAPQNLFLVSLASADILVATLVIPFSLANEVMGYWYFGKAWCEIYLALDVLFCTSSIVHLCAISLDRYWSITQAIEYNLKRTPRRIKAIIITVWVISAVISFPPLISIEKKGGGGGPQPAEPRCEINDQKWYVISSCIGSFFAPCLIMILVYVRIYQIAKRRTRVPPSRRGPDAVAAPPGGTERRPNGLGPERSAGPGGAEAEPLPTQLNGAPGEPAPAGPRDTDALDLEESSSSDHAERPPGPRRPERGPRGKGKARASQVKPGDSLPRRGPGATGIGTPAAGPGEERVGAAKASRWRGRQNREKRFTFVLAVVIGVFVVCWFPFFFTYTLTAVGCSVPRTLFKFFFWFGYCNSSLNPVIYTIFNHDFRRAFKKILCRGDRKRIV

[5] = molecular target: T2, Alpha-1A adrenergic receptor (Rattus norvegicus) (UniProt P43140); experiment: Inhibition of [3H]prazosin binding to adrenergic alpha1A receptor in Wistar rat submaxillary gland at 10 uM after 60 mins
T2 sequence (whole entry): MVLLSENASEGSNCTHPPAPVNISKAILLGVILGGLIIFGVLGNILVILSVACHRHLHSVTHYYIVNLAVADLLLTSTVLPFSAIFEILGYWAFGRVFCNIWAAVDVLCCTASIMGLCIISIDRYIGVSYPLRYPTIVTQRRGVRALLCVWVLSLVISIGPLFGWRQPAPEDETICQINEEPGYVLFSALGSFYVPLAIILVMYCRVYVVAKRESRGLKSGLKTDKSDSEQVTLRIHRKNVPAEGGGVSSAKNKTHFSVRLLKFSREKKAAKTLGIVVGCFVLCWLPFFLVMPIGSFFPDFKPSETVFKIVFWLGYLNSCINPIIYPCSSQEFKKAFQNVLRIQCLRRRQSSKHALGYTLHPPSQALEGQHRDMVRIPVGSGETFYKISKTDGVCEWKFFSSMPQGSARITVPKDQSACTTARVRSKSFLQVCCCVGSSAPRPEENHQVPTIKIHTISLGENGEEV
Method in brief: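 Wistar rat submaxillary gland membranes with 0.25 nM [3H]-prazosin. Nonspecific binding defined by 10 μM phentolamine. Buffer 50 mM Tris-HCl pH 7.4, 0.5 mM EDTA. Incubated 60 min at 25 °C, then filtered and counted. Duplicate; 1% DMSO final.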

Mus musculus [6] = experiment: Ratio of morphine ED50 to compound ED50 for antinociceptive activity against thermal nociception in po dosed CD1 mouse; assay type: functional
Method in brief: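 Compound and morphine were dosed po in male CD-1 mice. Hot plate was held at 48.5 ± 0.1 °C, scored as paw lick, jerk or jump, with a 60 s cutoff, read at 15–90 min. Tail flick used radiant heat with a 15 s cutoff. Baseline was the mean of three readings. Peak-time %MPE was made quantal, and ED50 came from at least four groups of six mice.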

Mus musculus [7] = experiment: Antinociceptive activity against thermal nociception in po dosed CD1 mouse assessed as increase in latency period to elicit jumping or hind paw licking measured after 15 to 90 mins postdose by hot plate method in presence of 2 mg/kg, ip alpha-2-adrenergic receptor antagonist yohimbine hydrochloride administered 30 mins before compound infusion; assay type: functional
Method in brief: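 Antagonist given ip 30 min before oral dosing (naloxone 1, mecamylamine 2, yohimbine 2, CGP 35348 50 mg/kg). Hot plate at 48.5 ± 0.1 °C inside a cylinder, cut-off 60 s; latencies at 15–90 min as %MPE. Peak-time quantal response (≥50% MPE); ED50 from at least four groups of six male CD-1 mice.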

[8] = molecular target: T3, Alpha-1A adrenergic receptor (Rattus norvegicus, UniProt P43140); experiment: Displacement of [3H]prazosin from adrenergic alpha1A receptor in Wistar rat submaxillary gland after 60 mins; assay type: tissue-based
T3 sequence (P43140 whole entry): T2 sequence (whole entry)

Mus musculus [9] = experiment: as §1, with “of 2” for “of 1”, “ip alpha-2-adrenergic” for “ip opioid”, “antagonist yohimbine” for “antagonist naloxone”; assay type: functional; method in brief: as §2
[10] = molecular target: T4, Alpha-2A adrenergic receptor (Homo sapiens) (UniProt P08913); experiment: Inhibition of [3H][…] binding to human recombinant adrenergic alpha2A receptor expressed in insect Sf9 cells at 10 uM after 60 mins
T4 sequence (whole entry): T1 sequence (P08913 whole entry)
Method in brief: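 Sf9 membranes expressing human recombinant α2A, with 1 nM [3H]-MK-912. Nonspecific binding defined by 10 μM WB-4101. Buffer 50 mM Tris-HCl pH 7.4, 12.5 mM MgCl2, 2 mM EDTA. Incubated 60 min at 25 °C, then filtered and counted by scintillation. Duplicate; 1% DMSO final.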

Mus musculus [11] = experiment: Antinociceptive activity against thermal nociception in po dosed CD1 mouse assessed as latency period to elicit jumping or hind paw licking at 1 mg/kg, po measured after 15 to 90 mins postdose by hot plate method; assay type: functional
Method in brief: (§3)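 Male CD-1 mice (25–30 g), dosed orally at 1 mg/kg. Tail flick: radiant heat focused 3–4 cm from the tail tip, cut-off 15 s at 15 V. Hot plate: 48.5 ± 0.1 °C, licking, paw jerk or jump, cut-off 60 s. Baseline is the mean of three readings 15 min apart. Latency followed to 120 min (tail) or 90 min (plate); data as %MPE.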

Mus musculus [12] = experiment: Antinociceptive activity against radiant heat-induced nociception in CD1 mouse assessed as tail withdrawal latency at 1 mg/kg, po measured after 15 to 120 mins postdose by tail flick test; assay type: functional; method in brief: as §3

IC50 [4]: 320 nM | Emax [5]: 101% | IC50 [8]: 56 nM | Emax [10]: 100%
SMILES: C=Cc1c(C)nn(CCCN2CCN(c3ccc(C)cc3)CC2)c(=O)c1N
ED50 (Mus musculus [1]): 1.2 mg/kg | Activity (Mus musculus [2]): 120 min | ED50 (Mus musculus [3]): 3.5 µg | Ratio ED50 (Mus musculus [6]): 4 | ED50 (Mus musculus [7]): 8.6 mg/kg | ED50 (Mus musculus [9]): 6.1 mg/kg | Activity (Mus musculus [11]): 30 min | Activity (Mus musculus [12]): 30 min

— ChEMBL document CHEMBL1154181 (J Med Chem, 2009)
